Values after ≈ are worked out from the molar mass of the structure shown.
system: Pseudomonas aeruginosa; assay: Antibacterial activity against Pseudomonas aeruginosa ATCC 27853 after 18 to 24 hrs by two-fold serial dilution method; format: functional; settings: not given
In short: (§1)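 Agar two-fold dilution MIC. Compounds were dissolved in 0.1 N NaOH and water, then serially diluted in melted Mueller-Hinton agar, with top concentrations starting at 128. Plates were inoculated at about 10 cfu and incubated at 35 °C for 18–24 h. MIC was taken as the lowest concentration giving 90% inhibition of growth.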

SMILES | MIC90 [mg/L]
Cc1ccc2c(c1)C(=O)C(=O)N2CCCN1CCN(c2cc3c(cc2F)c(=O)c(C(=O)O)cn3C2CC2)CC1 | 2 (≈ 3.76 µM)

system: Mycobacterium tuberculosis; assay: Potency index, ratio of rifampicin MIC90 to compound MIC90 for Mycobacterium tuberculosis H37Rv; format: functional; settings: not given

SMILES | Ratio
Cc1ccc2c(c1)C(=O)C(=O)N2CCCN1CCN(c2cc3c(cc2F)c(=O)c(C(=O)O)cn3C2CC2)CC1 | 8

system: not listed separately; assay: Cytotoxicity against African green monkey Vero cells assessed as reduction in cell viability after 72 hrs by MTT assay; format: cell-based; settings: chlorocebus sabaeus
In short: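 VERO cells were kept in MEM with Earle's salts and 10% FBS at 37 °C, 5% CO2. They were seeded in 96-well plates and allowed to recover for 24 h. Cells were then exposed to compounds in DMSO over a series from 1000 down to 4 for 72 h. Viability was read by MTT, and CC50 was calculated by Bliss analysis.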

SMILES | CC50 at 72 h [mg/L]
Cc1ccc2c(c1)C(=O)C(=O)N2CCCN1CCN(c2cc3c(cc2F)c(=O)c(C(=O)O)cn3C2CC2)CC1 | 64 (≈ 120 µM)

system: Enterococcus faecium; assay: Antibacterial activity against Enterococcus faecium 13-7 after 18 to 24 hrs by two-fold serial dilution method; format: functional; settings: not given; in short: as §1

SMILES | MIC90 [mg/L]
Cc1ccc2c(c1)C(=O)C(=O)N2CCCN1CCN(c2cc3c(cc2F)c(=O)c(C(=O)O)cn3C2CC2)CC1 | 32 (≈ 60.1 µM)

system: Mycobacterium tuberculosis; assay: Potency index, ratio of ciprofloxacin MIC90 to compound MIC90 for Mycobacterium tuberculosis H37Rv; format: functional; settings: not given

SMILES | Ratio
Cc1ccc2c(c1)C(=O)C(=O)N2CCCN1CCN(c2cc3c(cc2F)c(=O)c(C(=O)O)cn3C2CC2)CC1 | 4

system: Enterococcus faecium; assay: Antibacterial activity against Enterococcus faecium ATCC 700221 after 18 to 24 hrs by two-fold serial dilution method; format: functional; settings: not given; in short: as §1

SMILES | MIC90 [mg/L]
Cc1ccc2c(c1)C(=O)C(=O)N2CCCN1CCN(c2cc3c(cc2F)c(=O)c(C(=O)O)cn3C2CC2)CC1 | 4 (≈ 7.51 µM)

system: Escherichia coli; assay: Antibacterial activity against extended-spectrum beta-lactamase harboring Escherichia coli ATCC 35218 after 18 to 24 hrs by two-fold serial dilution method; format: functional; settings: not given
In short: (§2)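 Agar two-fold serial dilution in Mueller-Hinton agar. Strains came from the Chinese Center for Disease Control and Prevention. Compounds were dissolved in 0.1 N NaOH and water, then diluted in melted agar to final levels stepping down from 128. Plates were inoculated with bacterial cfu and incubated at 35 C for 18–24 h. MIC is the lowest concentration giving 90% growth inhibition.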

SMILES | MIC90 [mg/L]
Cc1ccc2c(c1)C(=O)C(=O)N2CCCN1CCN(c2cc3c(cc2F)c(=O)c(C(=O)O)cn3C2CC2)CC1 | ≤ 0.03

system: Klebsiella pneumoniae; assay: Antibacterial activity against extended-spectrum beta-lactamase deficient Klebsiella pneumoniae 15-2 after 18 to 24 hrs by two-fold serial dilution method; format: functional; settings: not given; in short: as §1

SMILES | MIC90 [mg/L]
Cc1ccc2c(c1)C(=O)C(=O)N2CCCN1CCN(c2cc3c(cc2F)c(=O)c(C(=O)O)cn3C2CC2)CC1 | 0.06 (≈ 0.113 µM)

system: Staphylococcus epidermidis; assay: Antibacterial activity against methicillin-sensitive Staphylococcus epidermidis ATCC 12228 after 18 to 24 hrs by two-fold serial dilution method; format: functional; settings: not given; in short: as §1

SMILES | MIC90 [mg/L]
Cc1ccc2c(c1)C(=O)C(=O)N2CCCN1CCN(c2cc3c(cc2F)c(=O)c(C(=O)O)cn3C2CC2)CC1 | 0.125 (≈ 0.235 µM)

system: Stenotrophomonas maltophilia; assay: Antibacterial activity against Stenotrophomonas maltophilia ATCC 13636 after 18 to 24 hrs by two-fold serial dilution method; format: functional; settings: not given; in short: as §1

SMILES | MIC90 [mg/L]
Cc1ccc2c(c1)C(=O)C(=O)N2CCCN1CCN(c2cc3c(cc2F)c(=O)c(C(=O)O)cn3C2CC2)CC1 | 0.06 (≈ 0.113 µM)

system: Staphylococcus epidermidis; assay: Antibacterial activity against methicillin-resistant Staphylococcus epidermidis 13-3 after 18 to 24 hrs by two-fold serial dilution method; format: functional; settings: not given; in short: as §2

SMILES | MIC90 [mg/L]
Cc1ccc2c(c1)C(=O)C(=O)N2CCCN1CCN(c2cc3c(cc2F)c(=O)c(C(=O)O)cn3C2CC2)CC1 | 2 (≈ 3.76 µM)

system: not listed separately; assay: Elimination half life in ICR mouse at 50 mg/kg, po administered as single dose by HPLC analysis; format: ADME, organism-based; settings: in vivo, read-out: beta t1/2 (converted)

SMILES | half-life [h]
Cc1ccc2c(c1)C(=O)C(=O)N2CCCN1CCN(c2cc3c(cc2F)c(=O)c(C(=O)O)cn3C2CC2)CC1 | 4.1

system: Enterococcus faecalis; assay: Antibacterial activity against Enterococcus faecalis ATCC 29212 after 18 to 24 hrs by two-fold serial dilution method; format: functional; settings: not given; in short: as §1

SMILES | MIC90 [mg/L]
Cc1ccc2c(c1)C(=O)C(=O)N2CCCN1CCN(c2cc3c(cc2F)c(=O)c(C(=O)O)cn3C2CC2)CC1 | 0.5 (≈ 0.939 µM)

system: Klebsiella pneumoniae; assay: Antibacterial activity against extended-spectrum beta-lactamase harboring Klebsiella pneumoniae ATCC 700603 after 18 to 24 hrs by two-fold serial dilution method; format: functional; settings: not given; in short: as §2

SMILES | MIC90 [mg/L]
Cc1ccc2c(c1)C(=O)C(=O)N2CCCN1CCN(c2cc3c(cc2F)c(=O)c(C(=O)O)cn3C2CC2)CC1 | 1 (≈ 1.88 µM)

system: not listed separately; assay: Tmax in ICR mouse at 50 mg/kg, po administered as single dose by HPLC analysis; format: ADME, organism-based; settings: in vivo
In short: (§3)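 Mice (3 per group), fasted overnight, given a single oral dose of 50 mg/kg as a suspension in 0.5% CMC. Jugular vein blood taken at 0.25, 0.5, 1, 2, 4, 6, 8 and 24 h. Serum proteins precipitated with acetonitrile and centrifuged; the dried supernatant was redissolved in acetonitrile for HPLC. PK parameters were derived directly from the concentration–time data.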

SMILES | Tmax [h]
Cc1ccc2c(c1)C(=O)C(=O)N2CCCN1CCN(c2cc3c(cc2F)c(=O)c(C(=O)O)cn3C2CC2)CC1 | 1.3

system: Morganella morganii; assay: Antibacterial activity against Morganella morganii ATCC 25830 after 18 to 24 hrs by two-fold serial dilution method; format: functional; settings: not given; in short: as §1

SMILES | MIC90 [mg/L]
Cc1ccc2c(c1)C(=O)C(=O)N2CCCN1CCN(c2cc3c(cc2F)c(=O)c(C(=O)O)cn3C2CC2)CC1 | ≤ 0.03

system: Klebsiella aerogenes; assay: Antibacterial activity against Enterobacter aerogenes ATCC 13048 after 18 to 24 hrs by two-fold serial dilution method; format: functional; settings: not given; in short: as §1

SMILES | MIC90 [mg/L]
Cc1ccc2c(c1)C(=O)C(=O)N2CCCN1CCN(c2cc3c(cc2F)c(=O)c(C(=O)O)cn3C2CC2)CC1 | 0.06 (≈ 0.113 µM)

system: not listed separately; assay: AUC (0 to infinity) in ICR mouse at 50 mg/kg, po administered as single dose by HPLC analysis; format: ADME, organism-based; parameters: dose 50 mg/kg, route oral, time infinity; settings: in vivo; in short: as §3

SMILES | AUC(0-inf) [µg·h/mL]
Cc1ccc2c(c1)C(=O)C(=O)N2CCCN1CCN(c2cc3c(cc2F)c(=O)c(C(=O)O)cn3C2CC2)CC1 | 4.99

system: Mycobacterium tuberculosis; assay: Antimycobacterial activity against Mycobacterium tuberculosis H37Rv after 7 days; format: functional; settings: 168 h
In short: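 Rapid direct susceptibility test in 48-well plates. Two-fold dilutions of compound from DMSO stocks were mixed with an equal volume of bacterial suspension. Medium-only wells served as growth controls and water-only wells as no-growth controls. Plates were sealed and held at 37 C in a humid box, and controls were checked at 3 days. MIC (90% growth inhibition) was read visually by high-magnification observation of the cells and re-read at 7 days.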

SMILES | MIC90 [mg/L]
Cc1ccc2c(c1)C(=O)C(=O)N2CCCN1CCN(c2cc3c(cc2F)c(=O)c(C(=O)O)cn3C2CC2)CC1 | 0.1 (≈ 0.188 µM)

system: Enterobacter cloacae; assay: Antibacterial activity against Enterobacter cloacae ATCC 43560 after 18 to 24 hrs by two-fold serial dilution method; format: functional; settings: not given

SMILES | MIC90 [mg/L]
Cc1ccc2c(c1)C(=O)C(=O)N2CCCN1CCN(c2cc3c(cc2F)c(=O)c(C(=O)O)cn3C2CC2)CC1 | ≤ 0.03

system: Proteus mirabilis; assay: Antibacterial activity against Proteus mirabilis 13-1 after 18 to 24 hrs by two-fold serial dilution method; format: functional; settings: not given; in short: as §1

SMILES | MIC90 [mg/L]
Cc1ccc2c(c1)C(=O)C(=O)N2CCCN1CCN(c2cc3c(cc2F)c(=O)c(C(=O)O)cn3C2CC2)CC1 | ≤ 0.03

system: Proteus vulgaris; assay: Antibacterial activity against Proteus vulgaris ATCC 29905 after 18 to 24 hrs by two-fold serial dilution method; format: functional; settings: not given; in short: as §1

SMILES | MIC90 [mg/L]
Cc1ccc2c(c1)C(=O)C(=O)N2CCCN1CCN(c2cc3c(cc2F)c(=O)c(C(=O)O)cn3C2CC2)CC1 | ≤ 0.03

system: Citrobacter freundii; assay: Antibacterial activity against extended-spectrum beta-lactamase harboring Citrobacter freundii ATCC 43864 after 18 to 24 hrs by two-fold serial dilution method; format: functional; settings: not given; in short: as §2

SMILES | MIC90 [mg/L]
Cc1ccc2c(c1)C(=O)C(=O)N2CCCN1CCN(c2cc3c(cc2F)c(=O)c(C(=O)O)cn3C2CC2)CC1 | ≤ 0.03

system: Enterococcus faecalis; assay: Antibacterial activity against Enterococcus faecalis ATCC 51299 after 18 to 24 hrs by two-fold serial dilution method; format: functional; settings: not given; in short: as §1

SMILES | MIC90 [mg/L]
Cc1ccc2c(c1)C(=O)C(=O)N2CCCN1CCN(c2cc3c(cc2F)c(=O)c(C(=O)O)cn3C2CC2)CC1 | 0.5 (≈ 0.939 µM)

system: Staphylococcus aureus; assay: Antibacterial activity against methicillin-sensitive Staphylococcus aureus ATCC 29213 after 18 to 24 hrs by two-fold serial dilution method; format: functional; settings: not given; in short: as §2

SMILES | MIC90 [mg/L]
Cc1ccc2c(c1)C(=O)C(=O)N2CCCN1CCN(c2cc3c(cc2F)c(=O)c(C(=O)O)cn3C2CC2)CC1 | 0.125 (≈ 0.235 µM)

system: Staphylococcus aureus; assay: Antibacterial activity against methicillin-resistant Staphylococcus aureus ATCC 33591 after 18 to 24 hrs by two-fold serial dilution method; format: functional; settings: not given; in short: as §2

SMILES | MIC90 [mg/L]
Cc1ccc2c(c1)C(=O)C(=O)N2CCCN1CCN(c2cc3c(cc2F)c(=O)c(C(=O)O)cn3C2CC2)CC1 | 0.125 (≈ 0.235 µM)

system: Providencia rettgeri; assay: Antibacterial activity against Providencia rettgeri ATCC 31052 after 18 to 24 hrs by two-fold serial dilution method; format: functional; settings: not given; in short: as §1

SMILES | MIC90 [mg/L]
Cc1ccc2c(c1)C(=O)C(=O)N2CCCN1CCN(c2cc3c(cc2F)c(=O)c(C(=O)O)cn3C2CC2)CC1 | ≤ 0.03

system: Acinetobacter calcoaceticus; assay: Antibacterial activity against Acinetobacter calcoaceticus ATCC 19606 after 18 to 24 hrs by two-fold serial dilution method; format: functional; settings: not given; in short: as §1

SMILES | MIC90 [mg/L]
Cc1ccc2c(c1)C(=O)C(=O)N2CCCN1CCN(c2cc3c(cc2F)c(=O)c(C(=O)O)cn3C2CC2)CC1 | 0.25 (≈ 0.469 µM)

system: not listed separately; assay: Cmax in ICR mouse at 50 mg/kg, po administered as single dose by HPLC analysis; format: ADME, organism-based; parameters: dose 50 mg/kg, route oral; settings: in vivo; in short: as §3

SMILES | Cmax [µg/mL]
Cc1ccc2c(c1)C(=O)C(=O)N2CCCN1CCN(c2cc3c(cc2F)c(=O)c(C(=O)O)cn3C2CC2)CC1 | 1.23

system: Escherichia coli; assay: Antibacterial activity against extended-spectrum beta-lactamase deficient Escherichia coli ATCC 25922 after 18 to 24 hrs by two-fold serial dilution method; format: functional; settings: not given; in short: as §1

SMILES | MIC90 [mg/L]
Cc1ccc2c(c1)C(=O)C(=O)N2CCCN1CCN(c2cc3c(cc2F)c(=O)c(C(=O)O)cn3C2CC2)CC1 | ≤ 0.03

system: Serratia marcescens; assay: Antibacterial activity against Serratia marcescens ATCC 21074 after 18 to 24 hrs by two-fold serial dilution method; format: functional; settings: not given; in short: as §1

SMILES | MIC90 [mg/L]
Cc1ccc2c(c1)C(=O)C(=O)N2CCCN1CCN(c2cc3c(cc2F)c(=O)c(C(=O)O)cn3C2CC2)CC1 | 0.25 (≈ 0.469 µM)

system: not listed separately; assay: Half life in mouse microsomes; format: ADME, Microsome; settings: not given

SMILES | half-life [h]
Cc1ccc2c(c1)C(=O)C(=O)N2CCCN1CCN(c2cc3c(cc2F)c(=O)c(C(=O)O)cn3C2CC2)CC1 | 0.517

Reference: ChEMBL document CHEMBL4270565, “Design, synthesis and antimicrobial evaluation of propylene-tethered ciprofloxacin-isatin hybrids” (Eur J Med Chem, 2018)
